Experimental findings from ChEMBL document CHEMBL1124975 (J Med Chem, 1990) are described below.

For assay [1], the target named is T1, Serotonin 3 (5-HT3) receptor (Rattus norvegicus) (UniProt P35563+Q9JJ16). Kind of assay: Serotonin receptor antagonist activity was measured as ability to block the serotonin-induced Bezold-Jarisch reflex in rats after iv administration of 2 ug/Kg. In kind it is functional, organism-based. An outline of the steps:
(§1)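 Anaesthetic and strain not given; rats dosed iv with test compound via a right femoral vein cannula. Serotonin 100 μg kg-1 iv was given through the same route 1 min after drug. Inhibition of the serotonin-induced bradycardia (Bezold-Jarisch reflex) was scored.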

Assay [2] concerns the target 5-hydroxytryptamine receptor 3A. Description: (§2) Binding affinity towards 5-hydroxytryptamine 3 receptor by displacement of [3H]2 in Neuroblastoma-Glioma NG-108-15 cells. (In general: Loss of bound radioactivity is the signal in a displacement assay; it reports binding, not function.)
Assay [3] in a line: as §2.
Assay [4] has as its target T2, 5-hydroxytryptamine receptor 1A (Mus musculus, UniProt Q64264).
T2 sequence (Q64264 whole entry): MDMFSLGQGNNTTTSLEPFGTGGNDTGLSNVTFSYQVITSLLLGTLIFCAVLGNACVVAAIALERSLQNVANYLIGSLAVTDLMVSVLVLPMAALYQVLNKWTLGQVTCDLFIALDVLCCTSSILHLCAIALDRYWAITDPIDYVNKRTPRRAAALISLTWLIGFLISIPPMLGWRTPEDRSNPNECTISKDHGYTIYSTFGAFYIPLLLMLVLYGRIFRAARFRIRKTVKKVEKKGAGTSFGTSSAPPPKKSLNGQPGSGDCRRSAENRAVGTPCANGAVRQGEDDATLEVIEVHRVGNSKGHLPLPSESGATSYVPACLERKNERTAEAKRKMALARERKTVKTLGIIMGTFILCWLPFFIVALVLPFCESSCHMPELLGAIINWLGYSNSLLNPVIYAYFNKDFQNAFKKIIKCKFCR
Kind of assay: Binding affinity for 5-hydroxytryptamine 1A receptor was determined by using [3H]8-OH-DPAT as radioligand.

Assay [5] addresses 5-hydroxytryptamine receptor 2A (Bos taurus, UniProt Q75Z89). Kind of assay: Binding affinity for 5-hydroxytryptamine 2 receptor was determined by using [3H]ketanserin as radioligand.
The target in assay [6] is Beta-2 adrenergic receptor (Canis lupus familiaris, UniProt P54833). Kind of assay: Binding affinity for Beta adrenergic receptor was determined by using [3H]dihydroalprenolol as radioligand.
Assay [7] addresses GABA-A receptor; anion channel. Description: Displacement of [3H]flunitrazepam from GABA-A Benzodiazepine receptor. In kind it is protein-complex assay.
The target in the next assay is D(2) dopamine receptor (Homo sapiens, UniProt P14416). Description: Binding affinity for Dopamine receptor D2 was determined by using [3H]spiperone as radioligand.
In assay [8] the target is Muscarinic acetylcholine receptor M3 (Rattus norvegicus, UniProt P08483). Description: Binding affinity for Muscarinic acetylcholine receptor was determined by using [3H]QNB as radioligand.
In the next assay the target is Mu-type opioid receptor (Homo sapiens, UniProt P35372). Description: Binding affinity for Opioid receptor mu 1 was determined by using [3H]naloxone as radioligand.
The target of assay [9] is Sigma non-opioid intracellular receptor 1 (Homo sapiens, UniProt Q99720). Description: Binding affinity for Sigma opioid receptor was determined by using [3H](+)-3-(3-hydroxyphenyl)N-1-propyl-piperdine((+)-3-PPP) as radioligand.
The target in a further assay is D(1A) dopamine receptor (Mus musculus, UniProt Q61616). Description: Binding affinity for Dopamine receptor D1 was determined by using [3H]SCH-23390 as radioligand.
For assay [10], the target named is 5-hydroxytryptamine receptor 1B (Rattus norvegicus) (UniProt P28564). Description: Binding affinity for 5-hydroxytryptamine 1B receptor was determined by using [3H]5-HT as radioligand.
For assay [11], the target named is T3, 5-hydroxytryptamine receptor 2C (Rattus norvegicus, UniProt P08909).
T3 sequence (P08909 whole entry): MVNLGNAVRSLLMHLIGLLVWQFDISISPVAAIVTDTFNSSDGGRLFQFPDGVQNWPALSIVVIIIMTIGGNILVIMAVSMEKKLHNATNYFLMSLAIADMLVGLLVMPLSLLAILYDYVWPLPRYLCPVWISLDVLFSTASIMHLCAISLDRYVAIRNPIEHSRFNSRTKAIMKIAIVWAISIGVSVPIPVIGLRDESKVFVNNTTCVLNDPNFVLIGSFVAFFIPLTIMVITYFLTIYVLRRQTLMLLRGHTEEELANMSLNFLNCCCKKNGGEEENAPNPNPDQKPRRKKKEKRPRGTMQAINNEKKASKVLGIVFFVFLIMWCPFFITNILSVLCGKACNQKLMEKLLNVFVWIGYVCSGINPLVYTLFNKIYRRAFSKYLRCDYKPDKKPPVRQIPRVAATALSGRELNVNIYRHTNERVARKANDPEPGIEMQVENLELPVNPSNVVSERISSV
Kind of assay: Binding affinity for 5-hydroxytryptamine 1C receptor was determined by using [3H]- mesulergine as radioligand.

The target of assay [12] is T1, Serotonin 3 (5-HT3) receptor (Rattus norvegicus). Description: Serotonin receptor antagonist activity was measured as ability to block the serotonin-induced Bezold-Jarisch reflex in rats after iv administration of 100 ug/Kg. The class given is functional, organism-based. In a few lines:
as §1

Assay [13] shares this target. Description: Serotonin receptor antagonist activity was measured as ability to block the serotonin-induced Bezold-Jarisch reflex in rats after iv administration of 20 ug/Kg. The class given is functional, organism-based. An outline of the steps: as §1
The target is the same in assay [14]. Description: Serotonin receptor antagonist activity was measured as ability to block the serotonin-induced Bezold-Jarisch reflex in rats after iv administration of 10 ug/Kg. The class given is functional, organism-based. The following applies: in the assay text read “2 ug/Kg” for “10 ug/Kg”. An outline of the steps:
as §1

Assay [15] has the same target. Description: Serotonin receptor antagonist activity was measured as ability to block the serotonin-induced Bezold-Jarisch reflex in rats after iv administration of 5 ug/Kg. In kind it is functional, organism-based. An outline of the steps:
as §1

The inhibition is how much of the control response was suppressed. Usually Ki stands for the equilibrium dissociation constant of an inhibitor or competing ligand from its target.

Sequence of Muscarinic acetylcholine receptor M3 (P08483 whole entry): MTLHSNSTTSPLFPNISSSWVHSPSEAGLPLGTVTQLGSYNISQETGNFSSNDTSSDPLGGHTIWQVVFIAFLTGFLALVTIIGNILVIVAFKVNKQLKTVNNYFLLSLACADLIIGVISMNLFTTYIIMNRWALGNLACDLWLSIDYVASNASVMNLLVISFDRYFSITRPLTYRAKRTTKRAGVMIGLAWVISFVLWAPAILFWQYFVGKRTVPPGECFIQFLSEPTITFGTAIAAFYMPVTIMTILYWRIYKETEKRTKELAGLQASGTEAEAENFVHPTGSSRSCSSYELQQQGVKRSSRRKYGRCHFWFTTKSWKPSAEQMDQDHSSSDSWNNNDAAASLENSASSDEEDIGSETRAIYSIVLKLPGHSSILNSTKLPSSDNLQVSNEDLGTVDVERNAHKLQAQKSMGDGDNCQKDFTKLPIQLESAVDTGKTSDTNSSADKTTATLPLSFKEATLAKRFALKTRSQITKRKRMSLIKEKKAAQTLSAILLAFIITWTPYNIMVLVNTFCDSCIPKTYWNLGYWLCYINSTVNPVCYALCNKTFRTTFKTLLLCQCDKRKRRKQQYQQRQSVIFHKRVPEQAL
Sequence of Sigma non-opioid intracellular receptor 1 (Q99720 whole entry): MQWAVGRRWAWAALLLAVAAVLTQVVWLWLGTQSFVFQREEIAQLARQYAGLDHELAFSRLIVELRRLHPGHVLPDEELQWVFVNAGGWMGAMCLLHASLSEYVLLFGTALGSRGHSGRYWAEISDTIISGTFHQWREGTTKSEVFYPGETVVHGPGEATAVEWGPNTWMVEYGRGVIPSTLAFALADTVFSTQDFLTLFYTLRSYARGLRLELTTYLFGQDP
Sequence of 5-hydroxytryptamine receptor 1B (Rattus norvegicus) (P28564 whole entry, looked up): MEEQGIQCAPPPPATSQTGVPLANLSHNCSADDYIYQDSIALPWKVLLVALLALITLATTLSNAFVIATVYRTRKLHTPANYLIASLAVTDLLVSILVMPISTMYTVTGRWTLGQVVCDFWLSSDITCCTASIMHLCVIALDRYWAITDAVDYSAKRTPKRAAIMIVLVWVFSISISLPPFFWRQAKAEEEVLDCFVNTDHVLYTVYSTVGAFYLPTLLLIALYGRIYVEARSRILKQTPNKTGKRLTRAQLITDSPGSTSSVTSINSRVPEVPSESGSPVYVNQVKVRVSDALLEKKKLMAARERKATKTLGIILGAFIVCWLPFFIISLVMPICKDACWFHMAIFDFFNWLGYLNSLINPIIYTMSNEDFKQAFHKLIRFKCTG
Sequence of D(2) dopamine receptor (P14416 whole entry): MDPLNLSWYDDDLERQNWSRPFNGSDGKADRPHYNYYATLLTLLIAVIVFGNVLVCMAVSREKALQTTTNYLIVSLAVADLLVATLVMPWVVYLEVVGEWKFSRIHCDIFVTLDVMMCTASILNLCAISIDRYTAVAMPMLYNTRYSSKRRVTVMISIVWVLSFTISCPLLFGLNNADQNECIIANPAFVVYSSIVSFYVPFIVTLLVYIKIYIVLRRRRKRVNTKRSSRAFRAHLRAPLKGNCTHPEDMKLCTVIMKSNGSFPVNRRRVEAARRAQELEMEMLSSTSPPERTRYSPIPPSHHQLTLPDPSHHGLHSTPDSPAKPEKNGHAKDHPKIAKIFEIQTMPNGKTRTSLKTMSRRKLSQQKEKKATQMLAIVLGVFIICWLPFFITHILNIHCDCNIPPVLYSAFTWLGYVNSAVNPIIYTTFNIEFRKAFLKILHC
Sequence of Beta-2 adrenergic receptor (P54833 whole entry): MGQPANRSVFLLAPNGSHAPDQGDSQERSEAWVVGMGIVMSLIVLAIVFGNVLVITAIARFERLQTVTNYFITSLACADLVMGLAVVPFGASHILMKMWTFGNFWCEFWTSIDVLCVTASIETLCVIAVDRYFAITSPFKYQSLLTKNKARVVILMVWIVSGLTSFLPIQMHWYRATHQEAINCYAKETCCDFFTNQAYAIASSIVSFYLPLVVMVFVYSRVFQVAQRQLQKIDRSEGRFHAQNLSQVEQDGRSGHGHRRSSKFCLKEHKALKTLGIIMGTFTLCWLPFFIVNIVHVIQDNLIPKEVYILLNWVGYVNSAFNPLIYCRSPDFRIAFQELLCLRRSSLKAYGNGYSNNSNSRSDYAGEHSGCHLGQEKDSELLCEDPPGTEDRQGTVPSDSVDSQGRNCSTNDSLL
Sequence of D(1A) dopamine receptor (Q61616 whole entry): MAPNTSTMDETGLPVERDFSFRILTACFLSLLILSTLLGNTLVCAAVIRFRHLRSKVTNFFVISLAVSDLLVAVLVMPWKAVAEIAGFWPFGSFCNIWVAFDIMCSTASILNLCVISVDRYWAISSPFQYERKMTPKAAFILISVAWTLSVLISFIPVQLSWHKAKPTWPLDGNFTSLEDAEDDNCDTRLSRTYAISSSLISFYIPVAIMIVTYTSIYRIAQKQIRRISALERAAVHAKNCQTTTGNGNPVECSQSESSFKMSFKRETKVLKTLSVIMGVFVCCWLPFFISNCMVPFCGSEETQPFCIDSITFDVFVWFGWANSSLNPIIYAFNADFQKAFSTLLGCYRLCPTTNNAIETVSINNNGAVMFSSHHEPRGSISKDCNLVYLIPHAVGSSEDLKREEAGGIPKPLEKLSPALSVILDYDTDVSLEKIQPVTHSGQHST
Sequence of Mu-type opioid receptor (P35372 whole entry): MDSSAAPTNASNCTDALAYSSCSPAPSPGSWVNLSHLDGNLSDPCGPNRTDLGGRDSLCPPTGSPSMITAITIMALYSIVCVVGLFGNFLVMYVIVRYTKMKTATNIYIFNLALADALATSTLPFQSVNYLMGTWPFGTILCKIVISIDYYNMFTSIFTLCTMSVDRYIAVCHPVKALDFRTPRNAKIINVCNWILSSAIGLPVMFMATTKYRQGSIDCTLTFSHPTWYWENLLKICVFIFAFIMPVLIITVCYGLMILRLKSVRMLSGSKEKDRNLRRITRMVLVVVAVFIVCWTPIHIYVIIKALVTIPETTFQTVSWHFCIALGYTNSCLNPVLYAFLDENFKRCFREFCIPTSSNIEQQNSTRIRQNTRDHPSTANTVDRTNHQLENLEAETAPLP
Sequence of 5-hydroxytryptamine receptor 2A (Q75Z89 whole entry): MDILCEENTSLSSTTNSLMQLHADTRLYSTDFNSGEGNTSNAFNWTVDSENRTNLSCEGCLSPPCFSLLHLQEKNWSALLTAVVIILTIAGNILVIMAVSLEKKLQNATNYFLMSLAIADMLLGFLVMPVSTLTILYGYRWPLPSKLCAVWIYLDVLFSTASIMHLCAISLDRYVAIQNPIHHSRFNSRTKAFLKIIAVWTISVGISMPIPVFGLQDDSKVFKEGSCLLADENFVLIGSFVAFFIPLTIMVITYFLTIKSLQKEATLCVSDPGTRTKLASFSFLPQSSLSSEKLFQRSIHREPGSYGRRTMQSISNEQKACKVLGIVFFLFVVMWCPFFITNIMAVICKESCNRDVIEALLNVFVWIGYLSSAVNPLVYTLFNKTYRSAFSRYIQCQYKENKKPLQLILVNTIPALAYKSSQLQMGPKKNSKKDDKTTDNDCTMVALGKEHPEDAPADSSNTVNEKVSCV

`Cc1[nH]cnc1Cc1nc(-c2ccccc2F)cs1` yielded an inhibition in [1] of 66.4%. The molecule also showed a Ki in assay [2] of 0.00194 µM.
In assay [3], `COc1ccc2ccccc2c1-c1csc(Cc2[nH]cnc2C)n1` showed an inhibitory constant (Ki) of 0.4 µM.
On the same count and under the same terms, next, `N=C(N)NCCOC(=O)c1c[nH]c2ccccc12`: 0.0071 µM; `Cc1[nH]cnc1Cc1nc(-c2cccc(Cl)c2)cs1`: 0.00088 µM.
With `Cc1nc[nH]c1Cc1nc(-c2ccccc2)cs1`, the Ki (in [4]; in assay [5]; in [6]; in assay [7]; on D(2) dopamine receptor; in assay [8]) was above 1 µM in each case. In addition, the Ki at Mu-type opioid receptor is above 1 µM; in [9], above 1 µM; at D(1A) dopamine receptor it was above 1 µM; in assay [2], 0.0018 µM; in [10], above 1 µM; in [11] it was above 1 µM.
In turn, `Cc1[nH]cnc1Cc1nc(-c2cccc(Br)c2)cs1` registered a Ki in [3] of 0.002 µM.
In the case of `Cc1[nH]cnc1Cc1nc(-c2c[nH]c3ccccc23)cs1`, the inhibition in assay [12] turned out to be 45.2%.
In the case of `Cc1[nH]cnc1Cc1nc(-c2cccc3cccnc23)cs1`, the inhibition in assay [1] was determined as 43%; in assay [13], 91.9%. This molecule also gave an inhibitory constant (Ki) in [2] of 0.001 µM.
In [3], `Cc1ccc(-c2csc(Cc3[nH]cnc3C)n2)cc1` returned a Ki of 0.11 µM.
As for `CN1[C@@H]2CC[C@H]1C[C@@H](OC(=O)c1c[nH]c3ccccc13)C2`, the inhibition in [14] amounted to 77.5%.
In turn, `c1cnc2c(-c3csc(Cc4c[nH]cn4)n3)cccc2c1` came in with an inhibitory constant (Ki) in assay [3] of 0.00031 µM.
As to `Cc1nccn1CC1CCc2c(c3ccccc3n2C)C1=O` (stereo unspecified), in assay [13], the inhibition was 89.7%.
On to `Cc1nc[nH]c1Cc1nc(-c2c[nH]c3ccccc23)cs1`, for which the inhibition constant (Ki) in assay [2] turned out to be 0.012 µM.
For `Cc1[nH]cnc1Cc1nc(-c2ccc(F)cc2)cs1`, the Ki in [3] was determined as 0.0049 µM.
Turning to `Cc1[nH]cnc1Cc1nc(-c2ccccc2)cs1`, the inhibition in assay [1] came to 10.7%; in [12], 100%.
On to `N=C(N)NCCCCOC(=O)c1c[nH]c2ccccc12`, for which the Ki in [3] came out at 0.029 µM.
The same measure, in the same setting: in the case of `Cc1ccccc1-c1csc(Cc2[nH]cnc2C)n1` it was 0.0087 µM.
Same read-out and setting: in the case of `CCOc1ccccc1-c1csc(Cc2[nH]cnc2C)n1` it was 0.00095 µM; in that of `Cc1[nH]cnc1Cc1nc(-c2cccc(F)c2)cs1`, 0.0037 µM.
Still for that read-out and setting: in the case of `CN1[C@@H]2CC[C@H]1C[C@H](OC(=O)c1ccccc1)C2` it was 0.329 µM; in that of `COc1c(-c2csc(Cc3[nH]cnc3C)n2)ccc2ccccc12`, 0.095 µM; in that of `Cc1[nH]cnc1Cc1nc(-c2ccccc2C(F)(F)F)cs1`, 0.061 µM.
Consider `N=C(N)NCCCOC(=O)c1c[nH]c2ccccc12`, for which the Ki in [3] is 0.027 µM.
On the same count and under the same terms, next, `COc1cccc(-c2csc(Cc3[nH]cnc3C)n2)c1`: 0.002 µM.
The same measure, in the same setting: next, `COc1ccccc1-c1csc(Cc2c[nH]cn2)n1`: 0.00029 µM.
`Cc1[nH]cnc1Cc1nc(-c2ccc(Br)cc2)cs1` gave an inhibitory constant (Ki) in assay [3] of 0.27 µM.
With `COc1ccccc1-c1csc(Cc2[nH]cnc2C)n1`, the inhibition was 57.9% in assay [1], 100% in assay [12] and 88.5% in assay [15]. The molecule also came in with a Ki in assay [2] of 0.00042 µM.
`c1ccc(-c2csc(Cc3c[nH]cn3)n2)cc1` displayed an inhibitory constant (Ki) in assay [3] of 0.001 µM.
Same read-out and setting: in the case of `N=C(N)NCc1nc(-c2c[nH]c3ccccc23)cs1` it was 0.0033 µM; in that of `Cc1[nH]cnc1Cc1nc(-c2ccccc2O)cs1`, 0.0015 µM; in that of `Cc1[nH]cnc1Cc1nc(-c2ccc(Cl)cc2)cs1`, 0.034 µM.
On the same count and under the same terms, next, `COc1ccc(-c2csc(Cc3[nH]cnc3C)n2)cc1`: 0.39 µM; `COc1cccc(OC)c1-c1csc(Cc2[nH]cnc2C)n1`: 0.43 µM.
